# Measurements of several laboratories.
# Lines come from different studies, so protocols differ.
# RET M918T: Proto-oncogene tyrosine-protein kinase receptor Ret (RET, Homo sapiens, UniProt P07949, M918T)
# RET: Proto-oncogene tyrosine-protein kinase receptor Ret (RET, Homo sapiens, UniProt P07949)
# RET V804M: Proto-oncogene tyrosine-protein kinase receptor Ret (RET, Homo sapiens, UniProt P07949, V804M)
Structure (SMILES),target,read-out,action,method,tested at,endpoint,value
Cn1cncc1[C@](O)(COc1ccc(C#N)cc1-c1ccc(OC(F)(F)F)cc1)c1ccc(C#N)cc1,RET M918T,cell-free assay,,competition with immobilised ligand,1 µM,remaining binding,95%
Nc1ncc(-c2nc(N3CCOCC3)nc(N3CCOCC3)n2)c(C(F)F)n1,"Proto-oncogene tyrosine-protein kinase receptor Ret (RET, Homo sapiens, UniProt P07949, V804L)",binding,,competition with immobilised ligand,10 µM,remaining binding,88%
Cn1cc(-c2cc(F)cc(N3CCn4c(cc5c4CCCC5)C3=O)c2CO)cc(Nc2ccc(N3CCN(C4COC4)CC3)cn2)c1=O,RET,enzyme activity,inhibitor,,0.1 µM,inhibition,11%
CC(C)(C)c1cc(C=C(C#N)C#N)cc(Br)c1O,RET,enzyme activity,inhibitor,,0.5 µM,remaining activity,98.2%
N#CC1(c2ccccn2)CCN(Cc2cc(C(=O)O)c(=O)n3ccccc23)CC1,RET M918T,cell-free assay,,competition with immobilised ligand,1 µM,remaining binding,100%
O=C(Cn1cc(C=C2C(=O)NC(=O)NC2=O)c2ccccc21)Nc1ccccc1,RET,enzyme activity,inhibitor,radiometric,10 µM,remaining activity,110%
C#Cc1n[nH]c2c(-c3cn([C@@H](C)c4ccccn4)c(=O)[nH]c3=O)cc(F)cc12,RET V804M,enzyme activity,inhibitor,,0.1 µM,inhibition,-0.3%
O=C(NCc1ncc(C(F)(F)F)cc1Cl)c1ccc2c(c1)C1(CCS(=O)(=O)CC1)[C@H](C1CC1)N2S(=O)(=O)c1ccc(F)cc1,RET M918T,cell-free assay,,competition with immobilised ligand,1 µM,remaining binding,96%
COc1ncccc1-c1cnn2ccc(N3CCN(C(=O)OC(C)C)CC3)nc12,RET,binding,,competition with immobilised ligand,1 µM,remaining binding,100%
Cc1nn(C)cc1-c1nc2c(N3CCN(Cc4ccc(Cl)cc4)CC3)c(Cl)cnc2[nH]1,RET V804M,binding,,competition with immobilised ligand,1 µM,remaining binding,22%
C#Cc1n[nH]c2c(-c3cn([C@@H](C)c4ccccc4)c(=O)[nH]c3=O)cc(F)cc12,RET,enzyme activity,inhibitor,,0.1 µM,inhibition,3.2%
O=C1NC(=O)N(c2ccccc2)C(=O)C1=CNc1ccc2[nH]c(=O)[nH]c2c1,RET,enzyme activity,inhibitor,radiometric,10 µM,remaining activity,90.6%
